Structures are written as SMILES.

We go through 13 compounds from ChEMBL document CHEMBL1212918, “Computer-aided optimization of phosphinic inhibitors of bacterial ureases” (J Med Chem, 2010).

A short description of assay [1]: Inhibition of Bacillus pasteurii CCM 2056 urease by berthelot colorimetric assay. Set-up: species or system Sporosarcina pasteurii. The method, boiled down:
(§1)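 Urease partially purified from the cells of each strain, which were grown aerobically at 37 °C in yeast extract/urea/1 mM NiCl2 medium at pH 9.0. Purification used anion exchange followed by phenyl-Sepharose. Enzyme incubated at 30 °C in 3 mM phosphate pH 7.0 with increasing inhibitor concentrations and urea 10–100 mM. Activity read by modified Berthelot colorimetry. IC50 and Ki were derived by equation fitting.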

Assay [2] in a line: Inhibition of Proteus vulgaris CCM 1956 urease by berthelot colorimetric assay. The method, boiled down:
as §1

The nature of assay [3]: Inhibition of Klebsiella aerogenes urease.

`O=C(NCP(=O)(O)CO)OCc1ccccc1`: in assay [1], the IC50 is 889 µM and the affinity, expressed as Ki, was 376 µM. In assay [2], this compound yielded a half-inhibitory concentration (IC50) of 377 µM and an inhibition constant (Ki) of 41.9 µM.

Take `O=C(NCP(O)(=S)CO)OCc1ccccc1` (stereo not drawn): in assay [1], the IC50 turned out to be 1420 µM and the Ki turned out to be 428 µM. In assay [2], this compound displayed an IC50 of 976 µM and a Ki of 143 µM.

`NCC(=O)NCP(=O)(O)CO`: the results for the concentration for half-maximal inhibition (IC50) in assay [1] and in assay [2] were 85 µM and 14.9 µM, respectively. The Ki in assay [1] came to 30.5 µM; in assay [2], 7.3 µM.

For the compound `CNCC(=O)NCP(=O)(O)CO`, the 50% inhibitory concentration (IC50) in assay [1] turned out to be 25.4 µM; in assay [2], 20.6 µM. Moreover, the Ki in assay [1] came to 10.6 µM; in assay [2], 16.2 µM.

As to `CN(C)CC(=O)NCP(=O)(O)CO`, the IC50 was 2.15 µM in assay [1] and 0.86 µM in assay [2]. Also, the inhibition constant Ki in assay [1] was determined as 1.15 µM; in assay [2] it was 0.43 µM.

Take `O=C(CNC(=O)OCc1ccccc1)NCP(=O)(O)CO`: in assay [1], inhibition was half-maximal at 5 µM (IC50) and the affinity, expressed as Ki, was 1.35 µM. In assay [2], this compound returned an IC50 of 3.6 µM and a Ki of 1.96 µM.

For `CP(=O)(O)CNC(=O)CN`, the affinity in assay [2] corresponds to a Ki of 30 µM.

`CN(C)CP(=O)(O)CO` [(DIMETHYLAMINO)METHYL(HYDROXYMETHYL)PHOSPHINIC ACID]: in assay [1], half-maximal inhibition (IC50) required 67.6 µM and the affinity, expressed as Ki, was 5 µM. For the same compound, in assay [2], the IC50 worked out at 17.2 µM and the Ki is 3.1 µM.

In assay [3], `CC(=O)NO` [ACETOHYDROXAMIC ACID] came in with an inhibition constant Ki of 2.6 µM.

As to `NCP(=O)(O)CO` [AMINOMETHYL(HYDROXYMETHYL)PHOSPHINIC ACID], in assay [1], the IC50 was found to be 423 µM and the inhibitory constant (Ki) was found to be 95 µM. In addition, in assay [2], the IC50 is 47.7 µM and affinity was put at a Ki of 27.5 µM.

Take `O=C(NCP(=O)(O)CO)c1ccccc1` [BENZOYLAMINOMETHYL(HYDROXYMETHYL)PHOSPHINIC ACID]: in assay [1], the 50% inhibitory concentration (IC50) was 69 µM and the inhibitory constant (Ki) was 31.9 µM. Further, in assay [2], the IC50 amounted to 28 µM and the affinity, expressed as Ki, was 9.2 µM.

`CNCP(=O)(O)CO` [HYDROXYMETHYL((METHYLAMINO)METHYL)PHOSPHINIC ACID]: the half-maximal inhibitory concentration (IC50) in assay [1] was 1.59 µM; in assay [2], 0.96 µM. Also, the inhibition constant (Ki) in assay [1] stood at 0.43 µM; in assay [2], 0.36 µM.

In assay [2], `CNCP(C)(=O)O` [METHYL((METHYLAMINO)METHYL)PHOSPHINIC ACID] displayed a Ki of 27 µM.
